Experiment [1] concerns the target Adenosine receptor A2a (Rattus norvegicus) (UniProt P30543). The experiment can be described thus: Displacement of [3H]NECA from adenosine A2A receptor in rat striatal membranes at 100 uM by radioligand competition assay relative to control. The class given is cell membranes. Conditions: Striatum, Membrane. The method, boiled down:
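Rat striatal membranes, [3H]NECA at 4 nM (Kd = 15.3 nM) with CPA added to minimise A1 binding. Percentage radioligand displacement recorded at the highest tested concentration, 100 μM. Nonspecific binding defined with 100 μM CPA.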
In general terms: In a radioligand displacement assay an active substance lowers the binding of a labelled ligand.

The target in experiment [2] is T1, Adenosine receptor A1 (Rattus norvegicus, UniProt P25099).
T1 sequence (P25099 whole entry): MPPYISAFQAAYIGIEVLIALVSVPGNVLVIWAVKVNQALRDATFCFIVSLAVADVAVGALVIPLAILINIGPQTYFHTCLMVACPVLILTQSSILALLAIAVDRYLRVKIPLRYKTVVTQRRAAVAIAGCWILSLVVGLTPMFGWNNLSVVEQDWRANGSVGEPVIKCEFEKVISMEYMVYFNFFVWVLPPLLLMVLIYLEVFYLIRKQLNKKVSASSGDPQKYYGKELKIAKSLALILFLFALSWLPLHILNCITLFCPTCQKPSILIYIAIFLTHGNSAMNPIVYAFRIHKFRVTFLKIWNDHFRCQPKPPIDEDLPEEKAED
In words: Displacement of [3H]DPCPX from adenosine A1 receptor in rat brain membranes by radioligand competition assay. The class given is cell membranes.

In experiment [3] the target is T2, Adenosine receptor A2a (Rattus norvegicus, UniProt P30543). In words: Displacement of [3H]NECA from adenosine A2A receptor in rat striatal membranes by radioligand competition assay. The class given is cell membranes, Striatum, Membrane.
The species named for the next experiment is Rattus norvegicus. In words: Selectivity index, ratio of Ki for adenosine A1 receptor in rat brain membranes to Ki for adenosine A2A receptor in rat striatal membranes. The class given is cell membranes. The method, boiled down:
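Selectivity index calculated as the ratio A1 Ki / A2A Ki. […] A2A Ki measured by [3H]NECA (4 nM, with CPA) competition in rat striatal membranes. Ki values are triplicate means.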

The target in experiment [4] is T2, Adenosine receptor A2a. In words: Antagonist activity at rat adenosine A2A receptor. The method, boiled down: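 Competition binding at A2A in rat striatal membranes with [3H]NECA (4 nM; Kd = 15.3 nM), with CPA present to limit [3H]NECA binding to A1. Nonspecific binding defined with 100 μM CPA (final). Ki derived from IC50 of sigmoidal dose-response curves of specific binding vs log concentration. Triplicate incubations, mean ± SEM.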

Experiment [5] addresses T1, Adenosine receptor A1. In words: Antagonist activity at rat adenosine A1 receptor.
The target of experiment [6] is T3, Adenosine receptor A1 (Rattus norvegicus) (UniProt P25099).
T3 sequence (whole entry): T1 sequence (P25099 whole entry)
The experiment can be described thus: Displacement of [3H]DPCPX from adenosine A1 receptor in rat brain membranes at 100 uM by radioligand competition assay relative to control. The class given is cell membranes. The method, boiled down:
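Percentage displacement of radioligand recorded at the maximum tested concentration, 100 μM. Nonspecific binding defined with 100 μM CPA.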

The target of experiment [7] is T3, Adenosine receptor A1 (Rattus norvegicus). In words: Selectivity index, ratio of Ki for adenosine A1 receptor in rat brain membranes in presence of GTP to Ki for adenosine A1 receptor in rat brain membranes in absence of GTP. The class given is cell membranes. The essentials:
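Both determined by [3H]DPCPX (0.1 nM) competition in rat whole brain membranes, nonspecific binding by 10 μM unlabelled DPCPX. A shift of about 1 is taken as antagonism.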

Experiment [8] has as its target T1, Adenosine receptor A1. In words: Displacement of [3H]DPCPX from adenosine A1 receptor in rat brain membranes in presence of GTP by radioligand competition assay. The class given is cell membranes.

Chain of Adenosine receptor A2a (Rattus norvegicus) (P30543 whole entry): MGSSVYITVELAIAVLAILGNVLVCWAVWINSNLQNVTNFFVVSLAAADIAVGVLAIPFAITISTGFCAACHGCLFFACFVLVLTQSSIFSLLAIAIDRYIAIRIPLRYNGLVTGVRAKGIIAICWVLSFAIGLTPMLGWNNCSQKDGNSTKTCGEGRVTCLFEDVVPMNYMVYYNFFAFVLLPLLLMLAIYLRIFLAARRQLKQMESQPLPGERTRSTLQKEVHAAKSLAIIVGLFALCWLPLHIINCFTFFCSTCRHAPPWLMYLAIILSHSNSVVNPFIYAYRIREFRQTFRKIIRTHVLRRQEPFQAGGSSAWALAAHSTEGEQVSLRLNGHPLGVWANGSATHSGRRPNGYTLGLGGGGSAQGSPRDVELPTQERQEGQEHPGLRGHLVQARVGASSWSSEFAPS
T2 sequence (P30543 whole entry): as above

In the case of `COc1cccc2c1C/C(=C\c1ccccc1)C2=O`, the inhibition (in general, the percentage by which the read-out fell short of the control) in experiment [1] amounted to 62%. Further, the Ki (commonly a dissociation constant, usually derived from enzyme kinetics or from competition with a known ligand) is 1.65 µM on Adenosine receptor A1 [2] and above 100 µM at Adenosine receptor A2a [3].
`COc1cc2c(cc1OC)C(=O)/C(=C/c1ccc(O)c(O)c1)C2`: the Ratio Ki in the experiment filed under Rattus norvegicus was 0.2. In addition, the Ki amounted to 4.29 µM on Adenosine receptor A1 [2] and 18 µM on Adenosine receptor A2a [3].
As for `O=C1/C(=C/c2ccc(O)cc2)Oc2cc(O)ccc21`, the Ki at Adenosine receptor A2a [4] is above 100 µM.
With `O=C1/C(=C/c2ccc(O)c(O)c2)Oc2c1ccc(O)c2O`, the Ki at Adenosine receptor A1 [5] turned out to be 3.47 µM; on Adenosine receptor A2a [4], 9.35 µM.
`COc1cccc2c1CCC2=O`: the inhibition in experiment [1] came to 72%; in experiment [6], 78%. Also, the Ki at Adenosine receptor A1 [2] and on Adenosine receptor A2a [3] was above 100 µM each time.
On to `COc1ccc2c(c1)C/C(=C\c1ccc(O)c(O)c1)C2=O`, for which, in the experiment listed under Rattus norvegicus, the Ratio Ki was found to be 0.5. Further, the figures for the Ki on Adenosine receptor A1 [2] and on Adenosine receptor A2a [3] were 3.28 µM and 6.32 µM, respectively.
At Adenosine receptor A2a [3], `OC[C@H]1O[C@@H](n2cnc3c(NC4CCCC4)ncnc32)[C@H](O)[C@@H]1O` [N6-CYCLOPENTYLADENOSINE] showed a Ki of 0.163 µM.
`O=C1/C(=C/c2ccc(O)c(O)c2)Cc2c(O)cccc21`: the Ratio Ki in the experiment filed under Rattus norvegicus is 0.5; in experiment [7], 0.9. Moreover, the Ki on Adenosine receptor A1 [2] worked out at 0.435 µM; on Adenosine receptor A2a [3] it was 0.903 µM; on Adenosine receptor A1 [8], 0.339 µM.
Turning to `CN(C)c1ccc(/C=C2\Cc3ccccc3C2=O)cc1`, the inhibition in experiment [1] stood at 65%; in experiment [6], 51%. The Ki on Adenosine receptor A1 [2] and at Adenosine receptor A2a [3] was above 100 µM each time.
For `COc1ccc2c(c1)C/C(=C\c1ccc(N(C)C)cc1)C2=O`, the results for the inhibition in experiment [1] and in experiment [6] were 47% and 64%, respectively. In addition, the Ki at Adenosine receptor A1 [2] and on Adenosine receptor A2a [3] was above 100 µM throughout.
In the case of `O=C1/C(=C/c2cccc(O)c2)CCc2c(O)cccc21`, the Ki on Adenosine receptor A1 [2] came to 1.62 µM; at Adenosine receptor A2a [3] it was 5.46 µM.
On to `O=C1/C(=C/c2ccc(O)c(O)c2)Cc2cc3c(cc21)OCO3`, for which the Ki at Adenosine receptor A1 [2] was above 100 µM; at Adenosine receptor A2a [3], 1.07 µM. Also, in [6], the inhibition is 70%.
In the case of `COc1cccc2c1C/C(=C\c1ccc(O)cc1)C2=O`, the inhibition in [1] came out at 65%; in [6], 31%. Besides, the Ki at Adenosine receptor A1 [2] and at Adenosine receptor A2a [3] was above 100 µM throughout.
For `COc1cccc2c1C/C(=C\c1ccc(N(C)C)cc1)C2=O`, the inhibition in [1] came out at 23%; in [6], 52%. Moreover, the Ki at Adenosine receptor A1 [2] and on Adenosine receptor A2a [3] was above 100 µM in each case.
For `COc1cc(OC)c(OC)cc1/C=C1\Cc2c(OC)cccc2C1=O`, the results for the inhibition in experiment [1] and in experiment [6] were 29% and 46%, respectively. Also, the Ki at Adenosine receptor A1 [2] and on Adenosine receptor A2a [3] was above 100 µM each time.
As to `COc1cccc2c1C/C(=C\c1ccc(O)c(O)c1)C2=O`, the Ratio Ki in the experiment listed under Rattus norvegicus stood at 0.5. The Ki at Adenosine receptor A1 [2] stood at 0.042 µM; at Adenosine receptor A2a [3], 0.078 µM.
Take `COc1cccc2c1C/C(=C\c1cccc(O)c1)C2=O`: the values for the Ratio Ki (in the experiment filed under Rattus norvegicus; in [7]) were 0.4 and 1.46, respectively. For the same compound, the Ki is 0.041 µM at Adenosine receptor A1 [2], 0.097 µM on Adenosine receptor A2a [3] and 0.06 µM on Adenosine receptor A1 [8].
On to `COc1ccc2c(c1)C/C(=C\c1ccccc1)C2=O`, for which the inhibition in experiment [1] is 82%; in experiment [6] it was 42%. Further, the inhibition constant (Ki) at Adenosine receptor A1 [2] and at Adenosine receptor A2a [3] was above 100 µM in each case.

The record behind these values is ChEMBL document CHEMBL4480374, “Methoxy substituted 2-benzylidene-1-indanone derivatives as A1 and/or A2A AR antagonists for the potential treatment of neurological conditions” (Medchemcomm, 2019).
